Key:
Type in all cases: functional
Conditions in all cases: Microsome
Homo sapiens [1] = species on record: Homo sapiens; test: Percent Deuterium retention was measured for the corresponding alpha-cyano amine in the human liver microsomes and value from experiment II are reported.
Summary of the method: (§1)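 Human liver microsomes from three separate sources (homogenized in 4 mL KCl/g liver), 3 mg protein/mL. E or Z (S)-nicotine-5'-d1 (0.5 mM) was incubated 30 min at 37 °C in 0.2 M K phosphate pH 7.4 with 1.5 mM MgCl2, 1.0 mM NaCN and 1 mg/mL NADPH. The 5'-cyano adducts were ether-extracted and measured by GC-EIMS SIM (m/z 109-111) with isotope and contaminant corrections.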

Homo sapiens [2] = species on record: Homo sapiens; test: Percent Deuterium retention was measured for the corresponding alpha-cyano amine in the human liver microsomes and value from experiment I are reported.; summary of the method: as §1
Oryctolagus cuniculus [3] = species on record: Oryctolagus cuniculus; test: Percent Deuterium retention was measured for the corresponding alpha-cyano amine in the Dutch rabbit liver microsomes and value from experiment VI are reported.
Summary of the method: (§2)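 Liver microsomes from male Dutch rabbits (homogenized in 2 mL KCl/g liver), 3 mg protein/mL. The E or Z (S)-nicotine-5'-d1 (0.5 mM) was incubated in 0.2 M K phosphate pH 7.4 with 1.5 mM MgCl2, 1.0 mM NaCN and 1 mg/mL NADPH for 30 min at 37 °C.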

Homo sapiens [4] = species on record: Homo sapiens; test: Percent Deuterium retention was measured for the corresponding alpha-cyano amine in the human liver microsomes and value from experiment III are reported; summary of the method: as §1
Oryctolagus cuniculus [5] = species on record: Oryctolagus cuniculus; test: Percent Deuterium retention was measured for the corresponding alpha-cyano amine in the Dutch rabbit liver microsomes and value from experiment V are reported.; summary of the method: as §2
Oryctolagus cuniculus [6] = species on record: Oryctolagus cuniculus; test: Percent Deuterium retention was measured for the corresponding alpha-cyano amine in the Dutch rabbit liver microsomes and value from experiment I are reported.; summary of the method: as §2
Oryctolagus cuniculus [7] = species on record: Oryctolagus cuniculus; test: Percent Deuterium retention was measured for the corresponding alpha-cyano amine in the Dutch rabbit liver microsomes and value from experiment III are reported.; summary of the method: as §2
Oryctolagus cuniculus [8] = species on record: Oryctolagus cuniculus; test: Percent Deuterium retention was measured for the corresponding alpha-cyano amine in the Dutch rabbit liver microsomes and value from experiment IV are reported.; summary of the method: as §2
Oryctolagus cuniculus [9] = species on record: Oryctolagus cuniculus; test: Percent Deuterium retention was measured for the corresponding alpha-cyano amine in the Dutch rabbit liver microsomes and value from experiment II are reported.; summary of the method: as §2
Homo sapiens [10] = species on record: Homo sapiens; test: Percent Deuterium retention was measured for the corresponding alpha-cyano amine in the human liver microsomes and value from experiment III are reported.; summary of the method: as §1
Oryctolagus cuniculus [11] = species on record: Oryctolagus cuniculus; test: Percent Deuterium retention was measured for the corresponding alpha-cyano amine in the Dutch rabbit liver microsomes and value from experimentI V are reported.; summary of the method: as §2

In the case of `CN1[C@@H](C#N)CC[C@H]1c1cccnc1`, the Deuterium retention (Homo sapiens [1]) is reported as 84%, the Deuterium retention (Homo sapiens [2]) is reported as 92% and the Deuterium retention (Oryctolagus cuniculus [3]) is reported as 88%. It also gave a Deuterium retention (Homo sapiens [4]) of 91%, a Deuterium retention (Oryctolagus cuniculus [5]) of 77% and a Deuterium retention (Oryctolagus cuniculus [6]) of 87%. It also gave a Deuterium retention (Oryctolagus cuniculus [7]) of 89%, a Deuterium retention (Oryctolagus cuniculus [8]) of 79% and a Deuterium retention (Oryctolagus cuniculus [9]) of 81%.
For `CN1[C@H](C#N)CC[C@H]1c1cccnc1`, the Deuterium retention (Homo sapiens [1]) was 24%, the Deuterium retention (Homo sapiens [2]) was 3% and the Deuterium retention (Oryctolagus cuniculus [3]) was 16%. For the same molecule, the Deuterium retention (Oryctolagus cuniculus [5]) was 27%, the Deuterium retention (Homo sapiens [10]) was 3% and the Deuterium retention (Oryctolagus cuniculus [6]) was 34%. It also gave a Deuterium retention (Oryctolagus cuniculus [11]) of 28%, a Deuterium retention (Oryctolagus cuniculus [7]) of 30% and a Deuterium retention (Oryctolagus cuniculus [9]) of 22%.

From ChEMBL document CHEMBL1123578, “Stereochemical studies on the cytochrome P-450 catalyzed oxidation of (S)-nicotine to the (S)-nicotine delta 1'(5')-iminium species” (J Med Chem, 1987)
